PTK2B oligo ant: antagonists of Pyk2 self-association, primary screen, Q293 cells, FERM NanoBiT luminescence, HTS; Protein-tyrosine kinase 2-beta (Homo sapiens), Q14289; hits give low values; z-score (the deposit names both 25 µM and 10 µM); 0.83% of 99,000 active;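 active = Z-score of -3 or lower, scaled per plate to the spread of control and sample wells; inactive = z-score above -3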;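 also: negative z-score means lost luminescence so less FERM oligomerization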
PTPN22 inh 2: PTPN22 phosphatase inhibitors, primary screen, biochemical, DiFMUP fluorescence, 2 µM. Tyrosine-protein phosphatase non-receptor type 22 (Homo sapiens), Q9Y2R2. recombinant LYP catalytic domain. inhibition, % at 2 µM. 0.21% of 96,000 active. AID 640, 2007;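 active = inhibition at 2 µM at or above a set limit, the screen mean plus 3 SD, cut at about 24% in these data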
Rev-RRE block: HIV-1 Rev-RRE binding inhibitors, primary screen, biochemical, FRET, protein-RNA interaction; 0.79% of 97,000 active; P05866; inhibition, % at 8 µM; Rev peptide-RRE RNA binding;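 active = inhibition above the screen-wide mean plus 3 SD, cut at about 35% in these data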
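Material: labelled RRE RNA duplex and labelled Rev peptide / Buffer or medium: HEPES pH 7.5 salt buffer with EDTA / Compound dosing: single point, 8 µM final nominal compound concentration / Benchmarks: DMSO low control, neomycin B high control / Timing: 5 min preincubation and 15 min binding, 25 °C / Technique: FRET fluorescence readout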
PTPN22 act: LYP phosphatase activators, primary screen, biochemical, DiFMUP fluorescence, 2 µM. Tyrosine-protein phosphatase non-receptor type 22 (Homo sapiens), Q9Y2R2. recombinant LYP; 0 = plate median, 100 = signal doubled. activation, % at 2 µM. 0.11% of 96,000 active. AID 697, 2007;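 active = activation at 2 µM above a set limit, the mean plus 5 SD, cut at about 37% in these data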
Large screens that a line does not name were inactive; [ ] = remark or other dose. A selection: hits, their analogues and other compounds. The true share with any hit is near 1.8%.

Cc1ccc(/C(C#N)=C\c2cn(C)c3ccccc23)cc1	none (no result: PTK2B oligo ant)
Cc1cccc(CN2C(=O)N/C(=C/c3ccc(C)s3)C2=O)c1	Rev-RRE block 57.7
Cc1sc2c(c1C)c(=O)nc1scc(C)n12	none (no result: PTK2B oligo ant)
Cc1ccc(-c2cc(C(F)F)nc(NCC3CCCO3)n2)cc1 (configuration not stated)	none
CCOC(=O)c1c(NC(=O)CSc2nnnn2C)sc(C)c1-c1ccc(C)cc1	PTK2B oligo ant -4.24 (no result: PTPN22 inh 2, Rev-RRE block, PTPN22 act)
O=C(NCc1ccc2[nH]c3c(c2c1)CCCC3)N1CCOCC1	Rev-RRE block 39 (no result: PTK2B oligo ant)
CC1=C(C(N)=O)C(c2ccccn2)n2nc(SCc3ccccc3Cl)nc2N1 (configuration not stated)	none
CCCCn1c2nc3ccccc3nc2c2c(=N)oc(C)nc21	none (no result: PTPN22 inh 2, Rev-RRE block, PTPN22 act)
CCCn1nc(NC(=O)c2cccs2)c2cc3ccccc3nc21	none
CN1OC(COC(=O)c2ccc(Cl)cc2Cl)CC1c1ccccc1 (configuration not stated)	none
C=C(C)CN(CC)c1nc(N)c2c(N)nc3c(c2c1C#N)CC(=O)N3C12CC3CC(CC(C3)C1)C2	none
COc1cccc2c1OC1(C)CC2/C(=C(\C)O)C(=O)N1 (configuration not stated)	none
COc1ccc(N=Cc2sc(O)c3ccccc23)cc1	Rev-RRE block 128.8[fluorescence artefact?]
CC(C)(C)n1nnnc1C(c1cccs1)N(Cc1ccccc1)Cc1cccnc1 (configuration not stated)	PTK2B oligo ant -4.2
O=C1CC(N2CCN(c3ccccc3)CC2)C(=O)N1c1ccc2c(c1)OCCO2 (configuration not stated)	none
O=S(=O)(c1ccc2c(c1)OCCO2)N1CCN(c2cccc(Cl)c2)CC1	PTK2B oligo ant -3.9
Oc1ccccc1NCC(O)Cn1ccc2ccccc21 (configuration not stated)	Rev-RRE block 62.8
Cc1ccc2nc(NC(=S)NC(=O)c3cccs3)sc2c1	PTPN22 inh 2 29.5
COc1cccc(-c2cn3nc4c(nc3n2)CCCC4)c1	none
CN(C)c1ccc(/C=C/c2cc[n+](C)cc2)cc1	Rev-RRE block 49.0[fluorescence artefact?]
Cc1cc(C)n2nc(SCn3nnc4ccccc4c3=O)nc2n1	none
CCOC(=O)Cc1nnc2c(Nc3ccc(Cl)cc3)nc3nonc3n12	none
O=c1c(-c2nnc(SCc3ccc(Cl)cc3Cl)o2)cccn1Cc1ccccc1	PTPN22 inh 2 25
N#CC1(c2ccccc2)CCCN1C(=O)c1ccc(Br)o1 (configuration not stated)	none
O=C(CSCc1cccc(Cl)c1)N/N=C/c1ccc(OCC(=O)N2CCCCC2)cc1	PTK2B oligo ant -3.41
CCOC(=O)c1cc2sccc2n1CC(=O)N1CCc2ccccc21	PTK2B oligo ant -3.5
CC(NC(=O)c1ccco1)c1cccc2ccccc12 (configuration not stated)	none
Cc1cc(C)c(S(=O)(=O)N(C)CC(=O)NC2CCCC2)c(C)c1	none
CN(C)c1ccc(/C=C/c2cc[n+]([O-])cc2)cc1	Rev-RRE block 120.5[fluorescence artefact?] (no result: PTK2B oligo ant)
Clc1cccc(-c2cc3nc4c(c(N5CCOCC5)n3n2)CCCC4)c1	none (no result: PTPN22 inh 2, Rev-RRE block, PTPN22 act)
Cc1cc(C)c2oc(-c3ccc(C)c(NC(=S)NC(=O)c4cccs4)c3)nc2c1	PTK2B oligo ant -3.67
N#Cc1ccccc1Sc1ccccc1C(=O)Nc1ccc(Br)cc1	PTK2B oligo ant -3.5
O=C(COc1ccccc1C(=O)N/N=C\c1ccc(O)c(O)c1)N/N=C/c1ccc(O)c(O)c1	PTPN22 inh 2 32
CCN(CC)c1ccc2c(c1)oc(=O)c1c(Cl)cc(=O)oc12	Rev-RRE block 129[fluorescence artefact?]
Cc1cccc(Oc2nc(-c3ccccc3)cc(C)c2S(C)(=O)=O)c1C	none
Cc1cc(C2C(C#N)=C(N)Oc3n[nH]c(C)c32)c(C)s1 (configuration not stated)	none
CN(C)/C=C/C(=O)c1ccc(Cl)cc1	none
CCOc1ccc(C2C(C#N)=C(N)SC(N)=C2C#N)c(OCC)c1	none
Cc1cc(C)n(-c2nc(Nc3ccccc3C(F)(F)F)nc(-n3nc(C)cc3C)n2)n1	PTK2B oligo ant -3.51
O=C(Nc1nn[nH]n1)C12CC3CC(CC(C3)C1)C2	none
FC(F)(F)c1ccc(Cl)c(NC(=S)NC2CC2)c1	none (no result: PTPN22 inh 2, Rev-RRE block, PTPN22 act)
N#Cc1sc2nc(-c3ccccc3)cc(-c3ccco3)c2c1N	Rev-RRE block 37.0
Cc1ccccc1OCCNC(=O)c1ccccc1Sc1ccccc1C#N	none
Cc1cc(C)cc(CSCC(=O)N/N=C/c2ccc(OCC(=O)NCc3ccco3)cc2)c1	PTK2B oligo ant -3.15
O=C1N/C(=C\c2ccc(O)cc2)C(=O)c2ccccc21	Rev-RRE block 69
Cc1sccc1C1C(C#N)=C(N)SC(N)=C1C#N	Rev-RRE block 74.6 (no result: PTK2B oligo ant)
COc1ccc(NS(=O)(=O)c2cc([N+](=O)[O-])ccc2N/N=C\c2c(C)[nH]c3ccccc23)cc1	Rev-RRE block 44.2
Cc1cc(C)n2nc(SCc3cc(=O)oc4cc(O)ccc34)nc2n1	PTPN22 inh 2 28.9 (no result: PTK2B oligo ant)
Cc1ccc(N(CC(=O)Nc2ccc3c(c2)OCCO3)S(=O)(=O)c2c(C)noc2C)cc1	none
O=C(Nc1nc(-c2ccccc2)cs1)C1CCCCN1S(=O)(=O)c1ccccc1 (configuration not stated)	PTK2B oligo ant -3.7
CCOC(=O)C1=C(c2ccccc2)NC(=S)NC1c1cc([N+](=O)[O-])ccc1OC (configuration not stated)	PTK2B oligo ant -4.02
O=C(Nc1nc(-c2ccc(S(=O)(=O)N3CCCC3)cc2)cs1)c1cccs1	PTK2B oligo ant -3.2
Cc1oc2nc(SCC(=O)NC3CCCCC3)nc(N)c2c1C	none
O=C(COC(=O)c1ccccc1NC(=O)c1ccco1)Nc1ccc2c(c1)OCO2	PTK2B oligo ant -3.8
Cn1c(=O)c2c(-c3ccncc3)c3c(nc2n(C)c1=O)-c1ccccc1C3=O	none (no result: PTK2B oligo ant)
CC(=O)Nc1ccc(OCC(O)Cn2nc(C)c(Br)c2C)cc1 (configuration not stated)	none
O=c1/c(=C/c2ccc(O)cc2)sc2n1CCCN=2	none
N#C[C@@H]1[C@@H]2C(=O)N(c3ccc4c(c3)OCCO4)C(=O)[C@@H]2C2c3ccccc3C=CN21 (some centres not stated)	Rev-RRE block 41.8 (no result: PTK2B oligo ant)
O=c1cc(-c2ccccc2)[nH]c2[nH]n(-c3ccccc3)c(=O)c12	PTK2B oligo ant -3.75
C=CCn1c(=O)c2c(C)c(C)sc2n2c(Nc3ccccc3)nnc12	PTK2B oligo ant -3.03

High-throughput results from PubChem.
